In ChEMBL document CHEMBL1156857, “N-Acetamideindolecarboxylic acid allosteric 'finger-loop' inhibitors of the hepatitis C virus NS5B polymerase: discovery and initial optimization studies” (Bioorg Med Chem Lett, 2010):
pEC50, pIC50: −log10 of the molar value. Values after ≈ are worked out from the molar mass of the structure shown.

Legend:
[1] = Inhibition of calf thymus DNA-directed RNA polymerase 2; parameters: species or system Bos taurus
Hepatitis C virus = assay: Antiviral activity against Hepatitis C virus subtype 1b infected in human Huh7 cells assessed as inhibition of viral RNA replication; assay type: functional, organism-based, Hepacivirus hominis, genotype 1b, Huh-7; details: for pEC50: Hepatitis C virus, genotype 1b, Huh-7, read-out: EC50
How it was run: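 Stable subgenomic HCV genotype 1b replicon in Huh-7 cells carrying a modified luciferase reporter. EC50 from duplicate or more determinations. Some inhibitors were also run in a 72 h replicon format, with HCV RNA normalized to total cellular RNA. Cytotoxicity checked as TC50.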

[2] = Inhibition of histidine-tagged HCV NS5Bdelta21 by scintillation proximity assay; parameters: species or system Hepacivirus hominis
How it was run: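 Soluble truncated NS5B at 12 nM. Reaction contains 0.01% w/v BSA, with no dodecyl-β-D-maltoside or IGEPAL. Other conditions follow an earlier method. IC50 is the mean of duplicate experiments on two separate weighings.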

[3] = Permeability from apical to basolateral side of the human Caco-2 cells at pH 7.4; assay type: ADME, cell-based; details: Caco-2, pH 7.4, read-out: permeability
How it was run: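 Caco-2 permeability measured in the apical-to-basal direction at pH 7.4.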

[4] = Half life in human liver microsomes at 2 uM; assay type: ADME, Microsome
How it was run: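 Human liver microsomes incubated with test compound at 2 µM. Stability reported as T1/2 in min.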

[5] = Equilibrium solubility at pH 7.2 with amorphous solid after 24 hrs by shake flask method; assay type: physicochemical; details: buffer

SMILES	pIC50 [1]	pEC50 (Hepatitis C virus)	pIC50 [2]	further results
CN1CCCN(C(=O)Cn2c(-c3ccoc3)c(C3CCCCC3)c3ccc(C(=O)O)cc32)CC1	< 3.60	6.48	7.70	
CCOC(=O)Cn1c(-c2ccoc2)c(C2CCCCC2)c2ccc(C(=O)O)cc21		5.07	7.05	
O=C(O)c1ccc2c(C3CCCCC3)c(-c3ccco3)n(CC(=O)N3CCOCC3)c2c1	< 3.60	6.00	7.40	
O=C(O)Cn1c(-c2ccoc2)c(C2CCCCC2)c2ccc(C(=O)O)cc21			7.22	
CC(C)NC(=O)Cn1c(-c2ccoc2)c(C2CCCCC2)c2ccc(C(=O)O)cc21	< 3.60		7.30	
Nc1cccc(Cn2c(-c3ccoc3)c(C3CCCCC3)c3ccc(C(=O)O)cc32)c1		< 5.10	6.89	
O=C(O)c1ccc2c(C3CCCCC3)c(-c3cccs3)n(CC(=O)N3CCOCC3)c2c1	< 3.60	6.22	7.52	
Cc1ccccc1Cn1c(-c2ccoc2)c(C2CCCCC2)c2ccc(C(=O)O)cc21			6.54	
O=C(O)c1ccc2c(C3CCCCC3)c(-c3cnccn3)n(CC(=O)N3CCC(N4CCCC4)CC3)c2c1	< 3.60	5.00	7.22	
CN(C)C(=O)Cn1c(-c2ccco2)c(C2CCCCC2)c2ccc(C(=O)O)cc21	< 3.60	5.82	7.40	
NC(=O)Cn1c(-c2ccoc2)c(C2CCCCC2)c2ccc(C(=O)O)cc21		5.62	7.40	
COCCN(C)C(=O)Cn1c(-c2ccoc2)c(C2CCCCC2)c2ccc(C(=O)O)cc21	< 3.60	5.89	7.30	
O=C(O)c1cccc(Cn2c(-c3ccoc3)c(C3CCCCC3)c3ccc(C(=O)O)cc32)c1			7.15	
O=C(O)c1ccc2c(C3CCCCC3)c(-c3ccoc3)[nH]c2c1		5.17	7.52	
O=C(O)c1ccc2c(C3CCCCC3)c(-c3ccoc3)n(CCO)c2c1		< 5.00	7.00	
CC(C(=O)O)n1c(-c2ccoc2)c(C2CCCCC2)c2ccc(C(=O)O)cc21 (racemic)			5.55	
C=CCn1c(-c2ccoc2)c(C2CCCCC2)c2ccc(C(=O)O)cc21		< 5.00	7.10	
O=C(O)c1ccc2c(C3CCCCC3)c(-c3ccoc3)n(Cc3ccccn3)c2c1			6.89	
O=C(O)c1ccc2c(C3CCCCC3)c(-c3ccsc3)n(CC(=O)N3CCC(N4CCCC4)CC3)c2c1	< 3.60	6.00	7.52	
CN(C)C(=O)Cn1c(-c2cnccn2)c(C2CCCCC2)c2ccc(C(=O)O)cc21	< 3.60		6.80	
CN(C)C(=O)Cn1c(-c2ccccc2)c(C2CCCCC2)c2ccc(C(=O)O)cc21	< 3.60	5.85	7.40	
O=C(O)c1ccc2c(C3CCCCC3)c(-c3ccccn3)n(CC(=O)N3CCOCC3)c2c1	< 3.60			

SMILES	pIC50 [1]	pEC50 (Hepatitis C virus)	pIC50 [2]	further results
O=C(O)c1ccc2c(C3CCCCC3)c(-c3ccoc3)n(CC(=O)N3CCCC3)c2c1	< 3.60		7.40	
O=C(O)c1ccc2c(C3CCCCC3)c(-c3ccoc3)n(CC(=O)N3CCC(N4CCCC4)CC3)c2c1	< 3.60	6.42	7.70	Papp A→B [3]: 1.4 ×10⁻⁶ cm/s; half-life at 2 µM [4]: > 5 h; solubility thermodynamic at 24 h [5]: 79 µg/mL (≈ 157 µM)
CN(C)C(=O)Cn1c(-c2cccs2)c(C2CCCCC2)c2ccc(C(=O)O)cc21	< 3.60	6.22	7.70	
CN1CCC(N(C)C(=O)Cn2c(-c3ccoc3)c(C3CCCCC3)c3ccc(C(=O)O)cc32)CC1	< 3.60	6.89	7.70	Papp A→B [3]: 0.2 ×10⁻⁶ cm/s; half-life at 2 µM [4]: > 5 h; solubility thermodynamic at 24 h [5]: 290 µg/mL (≈ 607 µM)
Cn1c(-c2ccoc2)c(C2CCCCC2)c2ccc(C(=O)N[C@@H](Cc3c[nH]c4ccc(O)cc34)c3cscn3)cc21		7.30	7.00	
CC(C)N(C(=O)Cn1c(-c2ccoc2)c(C2CCCCC2)c2ccc(C(=O)O)cc21)C(C)C	< 3.60	5.64	7.15	
CCCN(C)C(=O)Cn1c(-c2ccoc2)c(C2CCCCC2)c2ccc(C(=O)O)cc21	< 3.60	5.77	7.30	
O=C(O)c1ccc2c(C3CCCCC3)c(-c3ccccc3)n(CC(=O)N3CCOCC3)c2c1	< 3.60	6.15	7.15	
CCN(CC)CCN(C)C(=O)Cn1c(-c2ccoc2)c(C2CCCCC2)c2ccc(C(=O)O)cc21	< 3.60	6.34	7.52	
O=C(O)c1ccc2c(C3CCCCC3)c(-c3ccoc3)n(CC(=O)N3CCC(C(=O)O)CC3)c2c1	< 3.60	< 4.03	7.52	
O=C(O)CCn1c(-c2ccoc2)c(C2CCCCC2)c2ccc(C(=O)O)cc21			6.68	
CN(C(=O)Cn1c(-c2ccoc2)c(C2CCCCC2)c2ccc(C(=O)O)cc21)C1CCCCC1	< 3.60		6.96	
O=C(O)c1ccc(Cn2c(-c3ccoc3)c(C3CCCCC3)c3ccc(C(=O)O)cc32)cc1			7.40	
O=C(O)c1ccc2c(C3CCCCC3)c(-c3cnccn3)n(CC(=O)N3CCOCC3)c2c1	< 3.60		7.00	
CCn1c(-c2ccoc2)c(C2CCCCC2)c2ccc(C(=O)O)cc21		< 5.00	7.15	
CC(C)N(C)C(=O)Cn1c(-c2ccoc2)c(C2CCCCC2)c2ccc(C(=O)O)cc21	< 3.60	6.10	7.52	
COCCNC(=O)Cn1c(-c2ccoc2)c(C2CCCCC2)c2ccc(C(=O)O)cc21	< 3.60		7.30	
CN(CCc1ccncc1)C(=O)Cn1c(-c2ccoc2)c(C2CCCCC2)c2ccc(C(=O)O)cc21	< 3.60	6.20	7.52	
O=C(Cn1c(-c2ccoc2)c(C2CCCCC2)c2ccc(C(=O)O)cc21)NCc1ccccc1	< 3.60		7.22	
CN(C)CCCN(C)C(=O)Cn1c(-c2ccoc2)c(C2CCCCC2)c2ccc(C(=O)O)cc21	< 3.60	6.24	7.70	
O=C(O)c1ccc2c(C3CCCCC3)c(-c3ccoc3)n(CC(=O)N3CCC(O)CC3)c2c1	< 3.60	5.70	7.70	
O=C(O)c1ccc2c(c1)nc(-c1ccoc1)n2C1CCCCC1			5.96	EC50 (Hepatitis C virus; huh-7): Not Active

SMILES	pIC50 [1]	pEC50 (Hepatitis C virus)	pIC50 [2]	further results
CN(C)C(=O)Cn1c(-c2ccsc2)c(C2CCCCC2)c2ccc(C(=O)O)cc21	< 3.60	6.19	7.40	
O=C(O)c1ccc2c(C3CCCCC3)c(-c3cc4ccccc4s3)n(CC(=O)N3CCOCC3)c2c1	< 3.60	5.96	6.80	
Nc1ccccc1Cn1c(-c2ccoc2)c(C2CCCCC2)c2ccc(C(=O)O)cc21		5.54	7.05	
O=C(O)c1ccc2c(C3CCCCC3)c(-c3ccccn3)n(CC(=O)N3CCC(N4CCCC4)CC3)c2c1	< 3.60			
CN(C)CCN(C)C(=O)Cn1c(-c2ccoc2)c(C2CCCCC2)c2ccc(C(=O)O)cc21	< 3.60	6.36	7.70	
CN(C)C(=O)Cn1c(-c2ccccn2)c(C2CCCCC2)c2ccc(C(=O)O)cc21	< 3.60	5.47	6.62	
O=C(O)c1ccc2c(C3CCCCC3)c(-c3ccco3)n(CC(=O)N3CCC(N4CCCC4)CC3)c2c1	< 3.60	5.92	7.52	
O=C(O)c1ccc2c(C3CCCCC3)c(-c3ccoc3)n(CC(=O)N3CCN(CCO)CC3)c2c1	< 3.60	5.89	7.70	
O=C(O)c1ccc2c(C3CCCCC3)c(-c3cc4ccccc4s3)n(CC(=O)N3CCC(N4CCCC4)CC3)c2c1	< 3.60	6.00	6.80	
C=C(C)n1c(-c2ccoc2)c(C2CCCCC2)c2ccc(C(=O)O)cc21		< 5.00	6.44	
CNC(=O)Cn1c(-c2ccoc2)c(C2CCCCC2)c2ccc(C(=O)O)cc21	< 3.60	5.70	7.30	
O=C(O)c1ccc2c(C3CCCCC3)c(-c3ccsc3)n(CC(=O)N3CCOCC3)c2c1	< 3.60	6.48	7.40	
O=C(Cn1c(-c2ccoc2)c(C2CCCCC2)c2ccc(C(=O)O)cc21)NCC1CCCCC1	< 3.60		6.92	
O=C(O)c1ccc2c(C3CCCCC3)c(-c3ccoc3)n(CC(=O)N3CCCCC3)c2c1	< 3.60	6.09	7.40	
CN(C)C(=O)Cn1c(-c2cc3ccccc3s2)c(C2CCCCC2)c2ccc(C(=O)O)cc21	< 3.60	5.60	6.68	
CCN(Cc1ccncc1)C(=O)Cn1c(-c2ccoc2)c(C2CCCCC2)c2ccc(C(=O)O)cc21	< 3.60		7.40	
O=C(Cn1c(-c2ccoc2)c(C2CCCCC2)c2ccc(C(=O)O)cc21)Nc1ccccc1	< 3.60		7.10	
Cc1cccc(C)c1Cn1c(-c2ccoc2)c(C2CCCCC2)c2ccc(C(=O)O)cc21			< 3.86	
O=C(O)c1ccc2c(C3CCCCC3)c(-c3ccoc3)n(CC(=O)N3CCC(N4CCCCC4)CC3)c2c1	< 3.60	6.11	7.52	
O=C(O)c1ccc2c(C3CCCCC3)c(-c3ccoc3)n(CC(=O)N3CCC(CCO)CC3)c2c1	< 3.60	5.89	7.15	
O=C(O)c1ccc2c(C3CCCCC3)c(-c3ccoc3)n(Cc3ccccc3)c2c1			6.60	
